Activity calls are given as the source filed them. The rule behind the calls is not given here.
Assays:
Rattus norvegicus [1] = species on record: Rattus norvegicus; assay: Displacement of [3H]CGP-12177 from beta1-adrenergic receptor in rat cerebral cortex at 50 uM after 60 mins by scintillation counting; format: tissue-based
Mus musculus [2] = assay: Anticonvulsant activity in CF1 mouse assessed as protection against maximal electroshock-induced seizures at 100 mg/kg, ip after 4 hrs; format: functional, organism-based; set-up: dose 100 mg/kg
Procedure, shortened: (§1)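 Mice given compound i.p. at 30, 100 or 300 mg/kg and tested 0.5 or 4 h after dosing. Seizures were induced by maximal electroshock (MES) or subcutaneous metrazole (ScMet). Prevention of seizures counts as protection. Result is recorded as number of animals protected over number tested.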

[3] = target: T1, 5-hydroxytryptamine receptor 1A (Homo sapiens, UniProt P08908); assay: Displacement of [3H]8-OH-DPAT from human 5HT1A receptor expressed in HEK293 cells after 1 hr; format: cell-based
T1 sequence (P08908 whole entry): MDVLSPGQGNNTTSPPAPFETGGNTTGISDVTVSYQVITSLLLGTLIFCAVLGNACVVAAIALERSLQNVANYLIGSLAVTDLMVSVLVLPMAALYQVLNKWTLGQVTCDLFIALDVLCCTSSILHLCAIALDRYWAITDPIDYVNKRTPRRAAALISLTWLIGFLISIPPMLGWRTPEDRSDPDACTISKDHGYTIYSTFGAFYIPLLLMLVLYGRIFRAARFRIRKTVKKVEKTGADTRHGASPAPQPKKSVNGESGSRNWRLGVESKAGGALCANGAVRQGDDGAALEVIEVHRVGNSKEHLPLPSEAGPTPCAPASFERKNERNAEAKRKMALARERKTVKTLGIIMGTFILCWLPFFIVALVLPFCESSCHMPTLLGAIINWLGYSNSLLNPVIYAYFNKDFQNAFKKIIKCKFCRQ

Rattus norvegicus [4] = assay: Anticonvulsant activity in Sprague-Dawley rat assessed as protection against maximal electroshock-induced seizures at 30 mg/kg, po after 2 hrs; format: functional, organism-based; set-up: dose 30 mg/kg
Procedure, shortened: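 Rats dosed orally at 30 mg/kg and tested in MES at several time points after dosing. Protection means seizures were prevented. Result is recorded as number of animals protected over number tested.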

Mus musculus [5] = assay: Anticonvulsant activity in CF1 mouse assessed as protection against maximal electroshock-induced seizures at 30 mg/kg, ip after 4 hrs; format: functional, organism-based; set-up: dose 30 mg/kg; procedure, shortened: as §1
[6] = target: T2, Adrenergic receptor alpha-1 (Rattus norvegicus, UniProt P15823+P23944+P43140); assay: Displacement of [3H]prazosin from alpha1-adrenergic receptor in rat cerebral cortex after 30 mins by scintillation counting; format: tissue-based
T2 sequence (P15823 whole entry): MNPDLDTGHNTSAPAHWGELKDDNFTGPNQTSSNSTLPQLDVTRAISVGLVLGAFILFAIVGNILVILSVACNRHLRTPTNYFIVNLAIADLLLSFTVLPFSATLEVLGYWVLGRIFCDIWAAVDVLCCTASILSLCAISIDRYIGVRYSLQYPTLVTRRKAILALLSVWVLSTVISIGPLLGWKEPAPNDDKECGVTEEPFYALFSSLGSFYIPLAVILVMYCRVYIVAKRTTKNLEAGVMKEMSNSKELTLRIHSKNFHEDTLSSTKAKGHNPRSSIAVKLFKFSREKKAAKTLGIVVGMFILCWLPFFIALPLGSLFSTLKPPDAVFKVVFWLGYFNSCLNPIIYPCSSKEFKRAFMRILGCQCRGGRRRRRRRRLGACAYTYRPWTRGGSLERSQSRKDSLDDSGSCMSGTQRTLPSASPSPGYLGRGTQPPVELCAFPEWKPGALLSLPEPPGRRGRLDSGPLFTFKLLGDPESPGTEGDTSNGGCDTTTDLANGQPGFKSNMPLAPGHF
T2 sequence (P23944 whole entry): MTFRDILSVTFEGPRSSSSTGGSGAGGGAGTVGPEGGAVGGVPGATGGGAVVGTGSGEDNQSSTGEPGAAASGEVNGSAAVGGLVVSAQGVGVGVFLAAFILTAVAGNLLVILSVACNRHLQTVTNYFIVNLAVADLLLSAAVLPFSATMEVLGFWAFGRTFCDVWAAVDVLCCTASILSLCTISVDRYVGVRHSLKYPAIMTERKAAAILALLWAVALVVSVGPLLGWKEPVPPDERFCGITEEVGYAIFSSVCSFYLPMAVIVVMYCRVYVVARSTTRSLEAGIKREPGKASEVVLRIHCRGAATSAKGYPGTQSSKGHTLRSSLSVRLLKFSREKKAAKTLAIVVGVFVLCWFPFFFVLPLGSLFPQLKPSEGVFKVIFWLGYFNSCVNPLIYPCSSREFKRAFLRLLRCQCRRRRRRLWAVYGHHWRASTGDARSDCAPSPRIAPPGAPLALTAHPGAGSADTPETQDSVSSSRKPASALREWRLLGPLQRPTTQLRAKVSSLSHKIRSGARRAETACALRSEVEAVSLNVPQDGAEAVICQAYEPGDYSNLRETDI
T2 sequence (P43140 whole entry): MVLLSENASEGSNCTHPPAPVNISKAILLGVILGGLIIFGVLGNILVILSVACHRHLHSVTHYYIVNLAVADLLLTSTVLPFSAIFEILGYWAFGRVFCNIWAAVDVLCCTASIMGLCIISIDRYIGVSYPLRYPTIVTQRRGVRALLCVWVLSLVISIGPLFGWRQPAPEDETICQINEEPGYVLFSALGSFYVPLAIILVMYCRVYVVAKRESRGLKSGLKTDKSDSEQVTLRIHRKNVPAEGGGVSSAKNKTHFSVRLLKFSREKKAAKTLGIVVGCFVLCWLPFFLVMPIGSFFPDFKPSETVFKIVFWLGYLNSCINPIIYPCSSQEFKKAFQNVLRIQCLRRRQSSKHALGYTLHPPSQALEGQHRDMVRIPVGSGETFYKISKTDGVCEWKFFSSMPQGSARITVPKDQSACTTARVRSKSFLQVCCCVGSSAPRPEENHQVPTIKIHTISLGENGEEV
Procedure, shortened: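 Radioligand binding on rat brain tissue membranes, run in 96-well format. [3H]prazosin was used for α1 (n = 2) and [3H]CGP-12177 for β1 (n = 2). Ki was calculated by the Cheng–Prusoff equation.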

Mus musculus [7] = assay: Anticonvulsant activity in CF1 mouse assessed as protection against subcutaneous metrazole-induced seizures at 30 mg/kg, ip after 4 hrs; format: functional, organism-based; set-up: dose 30 mg/kg; procedure, shortened: as §1

- inhibition (Rattus norvegicus [1]): inactive
- Ki [3]: 4.5 µM
- Ki [6]: 3.93 µM
SMILES: Cl.Cl.Cl.O=c1c2ccc(Cl)cc2oc2c(CN3CCN(CCO)CC3)cccc12
- Activity (Mus musculus [2]): inactive
- Activity (Rattus norvegicus [4]): inactive
- Activity (Mus musculus [5]): inactive
- Activity (Mus musculus [7]): inactive

Reference: ChEMBL document CHEMBL2401625, “Synthesis and evaluation of pharmacological properties of some new xanthone derivatives with piperazine moiety” (Bioorg Med Chem Lett, 2013)
